High-throughput results (PubChem BioAssay)
Compounds with a hit are over-represented: about 1.4% of the library has one in this group of screens.
NR2E3 ag-1: activates human NR2E3 receptor | Q9Y5X4 | inhibition of corepressor binding, % at 3.98 µM | 0.35% of 360,000 active | AID 602229 | CHO-S Gal4-NCOR/VP16-NR2E3 two-hybrid, luciferase;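 active means inhibition above the mean of all tested compounds plus 3 SD, cut at about 70% in these data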;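 further: 0% = DMSO with NR2E3 transfected cells and 100% = cells lacking NR2E3 construct; higher means lower luciferase signal from less NR2E3 corepressor binding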
Target sequence (Q9Y5X4 whole entry, looked up, the tested form may be a part): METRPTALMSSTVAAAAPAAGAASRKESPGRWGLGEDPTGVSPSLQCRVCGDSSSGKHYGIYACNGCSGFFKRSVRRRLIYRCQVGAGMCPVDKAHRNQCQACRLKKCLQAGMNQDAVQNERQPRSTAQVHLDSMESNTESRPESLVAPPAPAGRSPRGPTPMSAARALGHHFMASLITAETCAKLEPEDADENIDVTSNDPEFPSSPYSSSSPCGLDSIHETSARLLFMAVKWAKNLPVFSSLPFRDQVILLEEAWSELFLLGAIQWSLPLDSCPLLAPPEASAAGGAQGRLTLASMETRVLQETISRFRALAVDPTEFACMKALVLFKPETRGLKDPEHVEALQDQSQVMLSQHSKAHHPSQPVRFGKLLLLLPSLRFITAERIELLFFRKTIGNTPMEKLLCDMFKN
NR2E3 ag-2: NR2E3 (human) agonism. Q9Y5X4. 0.12% of 320,000 active. AID 2300. GST-NR2E3/biotin-RetCOR TR-FRET, 1536-well. inhibition of corepressor binding, % at 4.78 µM;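 active means percent inhibition above the cutoff of mean plus 3 SD of all tested compounds, set per screening campaign, cut at about 20% in these data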;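 further: 0% = DMSO wells and 100% = biotin wells as full block of FRET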
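Assay system: NR2E3–RetCOR corepressor complex. Quantity: 1.35 nM GST-NR2E3. Buffer or medium: pH 7.5 Tris-based buffer. Reagent: biotinylated RetCOR corepressor at 7 nM final. Schedule: 5 h at 4 °C. Detection: TR-FRET, emission read at 617 and 671 nm. Replicates: one well per compound, singlicate testing.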
NR1D1 modulator: modulates human Rev-erb alpha binding to DNA. 0.79% of 370,000 active. Rev-erbα–FITC-DNA binding, fluorescence polarization, 90 min. activity, % at 10 µM;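 active means activity above about 14%, limit read from the data; passing the limit was not always enough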;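 further: 0% = DMSO wells with 35 nM protein and 100% = DMSO wells with 750 nM protein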
PG9 Ab binder: small molecules binding HIV-1 gp120 antibody PG9; TR-FRET gp120-PG9 antibody binding; inhibition, % at 6.7 µM; 0.43% of 360,000 active; AID 624416; in the data active means inhibition above about 8.5%
PG9 bind confirm: confirmation of small molecules binding HIV-1 gp120 antibody PG9. shares compounds with PG9 Ab binder. TR-FRET PG9 antibody binding, biochemical. inhibition, % at 6.7 µM. 90% of 1,500 active. AID 651571; in the data active means inhibition above about 9%
PGV04 counter: PGV04 control antibody binding, counter-screen. shares compounds with PG9 Ab binder. TR-FRET PGV04 antibody-gp120 binding, biochemical. inhibition, % at 6.7 µM. 95% of 1,500 active. AID 651604; in the data active means inhibition above about 9.5%
PG9 binder DR: PG9 antibody binding, dose response; TR-FRET PG9 antibody-gp120 binding inhibition; shares compounds with PG9 Ab binder; 95 tested, under 10 active; IC50, µM; in the data active means IC50 below about 10 µM
PGV04 DR counter: binds control antibody PGV04 in PG9 counter-screen. shares compounds with PG9 Ab binder. TR-FRET binding to control antibody PGV04. IC50, µM. 20% of 95 active
PG126 binding DR: counter-screen for PG9 binders: binding to control antibody PG126; shares compounds with PG9 Ab binder; TR-FRET binding to antibody PG126, counterscreen; IC50, µM; 20% of 95 active; AID 651939
Numbers without * were called inactive. Unless noted, no stated cut-off is given here; in the data, active means IC50 below about 9 µM; inactive means the rest.

Screening CC(C)N(C(N)=NC(=O)OCc1ccccc1)C(C)C returned NR1D1 modulator 0.
Screening CC(C)CNC(=O)C1CSCCS(=O)(=O)N1Cc1ccccc1 (stereo unspecified) returned NR1D1 modulator 2.
`COc1ccc2nc(SCC(=O)NC3CC3)c(C#N)cc2c1` gave NR2E3 ag-1 -6, NR2E3 ag-2 15, NR1D1 modulator 6, PG9 Ab binder 20*, PG9 bind confirm 26* and PGV04 counter 47*.
For O=c1oc(-c2cccs2)nc2c1cnn2-c1ccccc1 the results were NR2E3 ag-1 10, NR2E3 ag-2 1, NR1D1 modulator 2, PG9 Ab binder 9.5*, PG9 bind confirm 13* and PGV04 counter 18*.
`O=C(COC(=O)c1cc(-c2ccc(Cl)s2)nc2ccccc12)NCc1ccco1` gave NR2E3 ag-1 -30, NR2E3 ag-2 0, NR1D1 modulator -5 and PG9 Ab binder 1.
Screening COC(=O)C1CN(CCc2ccccc2)CCS(=O)(=O)N1Cc1ccc(Cl)cc1 (stereo unspecified) returned NR1D1 modulator -4.
`COc1ccc(-c2nc3ccc(C)cn3c2Cc2cccc(F)c2)cc1OC` gave NR2E3 ag-1 -69, NR1D1 modulator 5 and PG9 Ab binder -1.
`COC(=O)c1cc(-c2cccc(OC)c2)c2c(=O)[nH]c(=O)n(C)c2n1` gave NR2E3 ag-1 -30, NR2E3 ag-2 -2, NR1D1 modulator 8, PG9 Ab binder 8.8*, PG9 bind confirm 18* and PGV04 counter 24*.
For COCCN(CCOC)S(=O)(=O)c1ccc(C(=O)Nc2nc(-c3ccncc3)cs2)cc1 the results were NR2E3 ag-1 22, NR2E3 ag-2 7, NR1D1 modulator 8, PG9 Ab binder 16*, PG9 bind confirm 16* and PGV04 counter 21*.
COc1cccc(NC(=O)Cn2c3ccc(OC)cc3c3nc4n(c(=O)c32)CCS4)c1 was read as NR2E3 ag-1 5, NR2E3 ag-2 3, NR1D1 modulator 19, PG9 Ab binder 14*, PG9 bind confirm 31*, PGV04 counter 25*, PG9 binder DR >67, PGV04 DR counter 9* and PG126 binding DR inactive.
Screening CCNC(=S)NNC(=O)CSc1nnc(SCc2cccc3ccccc23)s1 returned NR1D1 modulator -5.
For N#Cc1cnn2c(N)c(-c3ccc(Cl)cc3)cnc12 the results were NR2E3 ag-1 -42, NR2E3 ag-2 1, NR1D1 modulator 1, PG9 Ab binder 16*, PG9 bind confirm 24* and PGV04 counter 43*.
For COc1ccc(-c2nc3c(c(=O)[nH]c(=O)n3Cc3ccccc3)n2CCO)cc1 the results were NR2E3 ag-1 1, NR2E3 ag-2 0, NR1D1 modulator 0 and PG9 Ab binder -1.
Cc1ccc(C(=O)C2=C(O)C(=O)N(c3ncccn3)C2c2ccccc2F)o1 (stereo unspecified) was read as NR2E3 ag-1 1, NR2E3 ag-2 6, NR1D1 modulator -1, PG9 Ab binder 14*, PG9 bind confirm 25* and PGV04 counter 32*.
COc1ccc2nc(C)cc(SCC(=O)Nc3c(C)cccc3C)c2c1 was read as NR2E3 ag-1 -3, NR2E3 ag-2 3, NR1D1 modulator 3, PG9 Ab binder 10*, PG9 bind confirm 27* and PGV04 counter 33*.
`Cn1ncc(SCc2ccccc2)c(Cl)c1=O` gave NR2E3 ag-1 -7, NR2E3 ag-2 0, NR1D1 modulator 0 and PG9 Ab binder -3.
For CC(=O)c1cccc(NC(=O)CCc2nnc3ccc(NCc4ccc5c(c4)OCO5)nn23)c1 the results were NR2E3 ag-1 -11, NR2E3 ag-2 -4, NR1D1 modulator 13, PG9 Ab binder 19*, PG9 bind confirm 23* and PGV04 counter 27*.
`Cc1ccc2nc(SCC(=O)NCC3CCCO3)c(C#N)cc2c1` (stereo unspecified) gave NR2E3 ag-1 -5, NR2E3 ag-2 -1, NR1D1 modulator -2, PG9 Ab binder 13*, PG9 bind confirm 22* and PGV04 counter 36*.
`O=C(Cc1ccc(Cl)cc1)NC(=S)Nc1ccccc1N1CCOCC1` gave NR2E3 ag-1 7, NR2E3 ag-2 0, NR1D1 modulator -1 and PG9 Ab binder -1.
O=C(Nc1nccs1)c1cc2sccc2n1Cc1ccc(F)cc1 was read as NR2E3 ag-1 -3, NR2E3 ag-2 10, NR1D1 modulator 16, PG9 Ab binder 9.4*, PG9 bind confirm 15* and PGV04 counter 19*.
Screening Cc1ccccc1-c1n[nH]c(=S)o1 returned NR2E3 ag-1 -34, NR2E3 ag-2 6, PG9 Ab binder 35*, PG9 bind confirm 35* and PGV04 counter 47*.
O=C(N/N=C\c1c(O)ccc2ccccc12)c1ccc(O)cc1 was read as NR2E3 ag-1 -25, NR2E3 ag-2 2, NR1D1 modulator -3 and PG9 Ab binder 0.
Screening Cc1ccccc1C(=O)Nc1nnc(S(=O)(=O)N2CCCCC2)s1 returned NR2E3 ag-1 -11, NR2E3 ag-2 11, NR1D1 modulator -4, PG9 Ab binder 24*, PG9 bind confirm 32* and PGV04 counter 40*.
Screening Cc1ccc(C2C(C#N)=C(N)SC(N)=C2C#N)cc1 returned NR2E3 ag-1 -3, NR1D1 modulator 1, PG9 Ab binder 13*, PG9 bind confirm 7 and PGV04 counter 8.
For CC(=O)c1ccc(NC(=O)CSc2nc(N)c3cc4c(nc3n2)CCCC4)cc1 the results were NR2E3 ag-1 -58, NR2E3 ag-2 -57, NR1D1 modulator -2, PG9 Ab binder 22*, PG9 bind confirm 14* and PGV04 counter 26*.
COc1ccc(S[C@]2(C(=O)N3CCN(c4ncccn4)CC3)CC(=O)N(S(=O)(=O)c3ccc(F)cc3)[C@@H]2c2ccc(OC)cc2)cc1 was read as NR1D1 modulator 3.
